Test results reported in ChEMBL document CHEMBL1123084, “Decomposition reactions of (hydroxyalkyl) nitrosoureas and related compounds: possible relationship to carcinogenicity” (J Med Chem, 1985).

Tests used:
Type in all cases: ADME
[1] = Half life in buffer
Outline: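 Compound was dissolved in pH 7.4 phosphate buffer (0.067 or 0.1 M) in sealed vials at 37 °C. Loss of parent was monitored by HPLC, and the first-order half-life was derived from ln concentration vs time.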

[2] = Half life in 0.01 M HClO4, pH = 3.0
Outline: (§1)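 Compound at 0.02-0.03 M was decomposed in sealed vials at 37 °C. The pH 3.0 medium was perchloric acid; the other pH values used 0.067 M phosphate buffer (pH 5.5, 6.0, 6.5, 8.0). Loss of starting material was followed by HPLC, and half-life came from first-order ln concentration vs time plots.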

[3] = Half life in 0.067 M (D20), pH = 5.5; settings: 0.067 M (D2O); outline: as §1
[4] = Half life in 0.067 M (D20), pH = 6.0; settings: 0.067 M (D2O); outline: as §1
[5] = Half life in 0.067 M (D20), pH = 6.5; settings: 0.067 M (D2O); outline: as §1
[6] = Half life in 0.067 M (D2O), pH = 7.4
[7] = Half life in 0.067 M buffer, pH = 7.4
[8] = Half life in 0.10 M (D20), pH = 7.4; settings: 0.10 M (D2O)
[9] = Half life in 0.10 M buffer, pH = 7.4
[10] = Half life in 0.067 M buffer, pH = 8; outline: as §1

CC(O)CN(N=O)C(N)=O (stereo unspecified)
half-life [1]: 15 min | half-life [2]: 600 min | half-life [3]: 410 min | half-life [4]: 120 min | half-life [5]: 26 min | half-life [6]: 70 min | half-life ([7]; 0.067 M buffer): 14.5 min | T1/2 ([7]; buffer): 9.5 min | half-life [8]: 37.2 min | half-life [9]: 20 min | half-life [10]: 6.5 min
